Assay results from ChEMBL document CHEMBL4130479, “Scalaradial Is a Potent Inhibitor of Transient Receptor Potential Melastatin 2 (TRPM2) Ion Channels” (J Nat Prod, 2017).
The source made the active and inactive calls. No cut-off for these calls is given here.

Key:
[1] = target: T1, Transient receptor potential cation channel subfamily M member 2 (Homo sapiens, UniProt O94759); test: Inhibition of human FLAG-tagged TRPM2 expressed in HEK293 cells assessed as reduction in ADPR-induced intracellular calcium flux at 5 uM measured within 60 mins by whole cell patch clamp electrophysiology method; assay type: cell-based
T1 sequence (O94759 whole entry): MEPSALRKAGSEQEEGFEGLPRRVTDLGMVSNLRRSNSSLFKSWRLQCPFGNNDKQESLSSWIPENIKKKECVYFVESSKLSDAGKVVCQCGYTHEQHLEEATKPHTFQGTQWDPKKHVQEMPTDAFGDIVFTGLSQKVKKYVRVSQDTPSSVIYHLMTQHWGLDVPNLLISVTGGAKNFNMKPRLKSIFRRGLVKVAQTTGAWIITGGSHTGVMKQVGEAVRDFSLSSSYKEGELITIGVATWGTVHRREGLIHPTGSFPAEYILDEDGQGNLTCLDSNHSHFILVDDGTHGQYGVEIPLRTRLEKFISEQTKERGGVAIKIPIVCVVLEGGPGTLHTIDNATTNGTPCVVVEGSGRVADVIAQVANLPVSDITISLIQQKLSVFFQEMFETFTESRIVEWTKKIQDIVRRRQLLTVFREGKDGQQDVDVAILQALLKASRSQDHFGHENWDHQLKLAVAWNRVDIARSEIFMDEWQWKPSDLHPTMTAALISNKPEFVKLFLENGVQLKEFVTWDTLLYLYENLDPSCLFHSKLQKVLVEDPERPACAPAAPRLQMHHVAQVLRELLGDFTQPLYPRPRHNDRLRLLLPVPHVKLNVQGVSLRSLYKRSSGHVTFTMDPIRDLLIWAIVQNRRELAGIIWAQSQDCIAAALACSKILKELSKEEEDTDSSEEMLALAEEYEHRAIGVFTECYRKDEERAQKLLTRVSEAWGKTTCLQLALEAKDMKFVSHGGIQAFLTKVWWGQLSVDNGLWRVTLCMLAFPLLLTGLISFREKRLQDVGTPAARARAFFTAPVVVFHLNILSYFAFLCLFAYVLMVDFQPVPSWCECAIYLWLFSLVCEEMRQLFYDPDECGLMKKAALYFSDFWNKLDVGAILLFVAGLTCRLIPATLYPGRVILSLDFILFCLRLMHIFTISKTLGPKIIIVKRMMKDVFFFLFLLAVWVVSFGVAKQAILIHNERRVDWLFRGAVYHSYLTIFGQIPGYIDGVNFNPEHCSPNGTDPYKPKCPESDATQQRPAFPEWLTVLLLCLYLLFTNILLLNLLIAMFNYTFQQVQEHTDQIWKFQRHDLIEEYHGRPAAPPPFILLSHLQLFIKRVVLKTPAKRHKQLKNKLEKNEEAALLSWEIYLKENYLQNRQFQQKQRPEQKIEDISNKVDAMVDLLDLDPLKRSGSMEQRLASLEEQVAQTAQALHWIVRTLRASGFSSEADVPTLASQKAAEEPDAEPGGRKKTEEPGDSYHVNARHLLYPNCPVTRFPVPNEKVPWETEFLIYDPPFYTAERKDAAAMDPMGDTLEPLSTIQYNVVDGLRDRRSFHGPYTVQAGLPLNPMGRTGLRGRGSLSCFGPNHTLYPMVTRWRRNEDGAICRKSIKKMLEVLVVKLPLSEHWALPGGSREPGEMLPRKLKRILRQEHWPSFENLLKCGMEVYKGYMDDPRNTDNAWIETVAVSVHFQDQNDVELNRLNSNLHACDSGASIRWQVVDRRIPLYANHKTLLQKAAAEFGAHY
Procedure, shortened: (§1)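 TRPM2-HEK293 cells incubated with the sPLA2 inhibitors in standard external Ringer's. Whole-cell currents were recorded within the first 60 min using K-glutamate pipette with 100 μM ADPR. Current at −80 mV was normalized to same-day controls, n = 3–17.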

HEK293 [2] = test: Cytotoxicity against HEK293 cells assessed as cell death at 25 to 50 uM measured for 1 hr; assay type: cell-based; settings: human, hek293, 1 h
[3] = target: T1, Transient receptor potential cation channel subfamily M member 2; test: Inhibition of human FLAG-tagged TRPM2 expressed in HEK293 cells assessed as reduction in H2O2-induced intracellular calcium flux pretreated for 30 secs followed by H2O2 addition measured for 120 secs by […]; assay type: cell-based
[4] = target: T1, Transient receptor potential cation channel subfamily M member 2; test: Inhibition of human FLAG-tagged TRPM2 expressed in HEK293 cells assessed as reduction in ADPR-induced intracellular calcium flux at 20 uM measured within 60 mins by whole cell patch clamp electrophysiology method; assay type: cell-based
Procedure, shortened: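 Tetracycline-induced HEK293 cells stably carrying FLAG-human TRPM2 were incubated with inhibitor in standard external Ringer's (pH 7.2). Whole-cell recordings were made during the first 60 min at 21–25 °C. Pipette: K-glutamate with unbuffered Ca2+ plus 100 μM ADPR. Ramps ran −100 to +100 mV over 50 ms at 0.5 Hz. Current was taken at −80 mV as % of same-day controls (n = 3–17).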

[5] = target: T1, Transient receptor potential cation channel subfamily M member 2; test: Inhibition of human TRPM2 expressed in HEK293 cells assessed as reduction in ADPR-induced intracellular calcium flux at 0 mV holding potential by whole cell patch clamp electrophysiology method; assay type: cell-based
Procedure, shortened: (§2)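 Human FLAG-TRPM2 in HEK293 cells, induced with tetracycline for 6–9 h and incubated 30–60 min in external Ringer's (0.1–2 μM) before patching. Pipette was K-glutamate, Ca2+ buffered to 300 nM, with 100 μM ADPR. Ramps ran −100 to +100 mV from a 0 mV holding potential, 0.5 Hz.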

[6] = target: T1, Transient receptor potential cation channel subfamily M member 2; test: Inhibition of human FLAG-tagged TRPM2 expressed in HEK293 cells assessed as reduction in ADPR-induced intracellular calcium flux at 200 to 2000 nM measured after 60 mins by whole cell patch clamp electrophysiology method; assay type: cell-based
Procedure, shortened: (§3)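 HEK293 cells stably carrying tetracycline-inducible FLAG-human TRPM2, induced 6–9 h, preincubated 30–60 min with compound in external Ringer's, 21–25 °C. Whole-cell patch clamp used K-glutamate pipette solution with 100 μM ADPR and Ca2+ buffered to 300 nM. Ramps from −100 to +100 mV over 50 ms at 0.5 Hz.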

HEK293 [7] = test: Cytotoxicity against HEK293 cells assessed as effect on cell viability at 2 uM; assay type: cell-based; settings: human, hek293, 2 µM
HEK293 [8] = test: Cytotoxicity against HEK293 cells assessed as cell rounding at 2 uM; assay type: cell-based; settings: human, hek293, 2 µM
HEK293 [9] = test: Cytotoxicity against HEK293 cells assessed as granule formation at 2 uM; assay type: cell-based; settings: human, hek293, 2 µM
HEK293 [10] = test: Cytotoxicity against HEK293 cells assessed as cell blebbing at 2 uM; assay type: cell-based; settings: human, hek293, 2 µM
[11] = target: T1, Transient receptor potential cation channel subfamily M member 2; settings: HEK293, 100 nM
[12] = target: T1, Transient receptor potential cation channel subfamily M member 2; test: Inhibition of human FLAG-tagged TRPM2 expressed in HEK293 cells assessed as reduction in ADPR-induced intracellular calcium flux at 1 uM measured within 60 mins by whole cell patch clamp electrophysiology method; assay type: cell-based; procedure, shortened: as §1
HEK293 [13] = test: Cytotoxicity against HEK293 cells assessed as cell death at 5 to 10 uM measured for 1 hr; assay type: cell-based; settings: human, hek293, 1 h
[14] = target: T1, Transient receptor potential cation channel subfamily M member 2; test: Inhibition of human FLAG-tagged TRPM2 expressed in HEK293 cells assessed as reduction in ADPR-induced intracellular calcium flux after 30 to 60 mins by whole cell patch clamp electrophysiology method; assay type: cell-based; procedure, shortened: as §2
[15] = target: T1, Transient receptor potential cation channel subfamily M member 2; test: Inhibition of human FLAG-tagged TRPM2 expressed in HEK293 cells assessed as reduction in ADPR-induced intracellular calcium flux at 2 uM by whole cell patch clamp electrophysiology method; assay type: cell-based; settings: TDE = time-dependent effect
[16] = target: T1, Transient receptor potential cation channel subfamily M member 2; test: Inhibition of human FLAG-tagged TRPM2 expressed in HEK293 cells assessed as reduction in ADPR-induced intracellular calcium flux at 2 uM treated for 6 hrs followed by compound washout measured within 5 mins by whole cell patch clamp electrophysiology method; assay type: cell-based
[17] = target: Transient receptor potential cation channel subfamily M member 7 (Mus musculus) (UniProt Q923J1); test: Inhibition of mouse FLAG-tagged TRPM7 expressed in HEK293 cells assessed as reduction in BAPTA-induced intracellular calcium flux at 0.1 to 2 uM by whole cell patch clamp electrophysiology method; assay type: cell-based; settings: TDE = time-dependent effect
Procedure, shortened: (§4)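 Mouse FLAG-TRPM7 in HEK293 cells, induced with tetracycline for 19–22 h and incubated with 100 nM–2 μM compound in culture medium from 15 min (maximum 60 min) before patching. Pipette was K-glutamate with 10 mM K-BAPTA. Ramps ran −100 to +100 mV, 0.5 Hz. Current at +80 mV and 200 s was normalized, and IC50 came from a fit.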

[18] = target: Transient receptor potential cation channel subfamily M member 7 (Mus musculus, UniProt Q923J1); test: Inhibition of mouse FLAG-tagged TRPM7 expressed in HEK293 cells assessed as reduction in BAPTA-induced intracellular calcium flux after 15 to 60 mins by whole cell patch clamp electrophysiology method; assay type: cell-based; procedure, shortened: as §4
[19] = target: ORAI1/STIM1 (Homo sapiens) (UniProt Q96D31+Q13586); test: Inhibition of EGFP-tagged Orai1/STIM1 (unknown origin) expressed in HEK293 cells assessed as reduction in BAPTA-induced calcium release activated calcium channel currents at 2 uM after 30 to 60 mins by whole cell patch clamp method; assay type: cell-based
Procedure, shortened: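 HEK293 cells stably expressing STIM1 and transiently transfected with CRACM1 (Orai1)-IRES-EGFP, recorded 24–48 h after transfection and picked by EGFP. Cells were exposed for 30–60 min. External solution held 10 mM CaCl2 (NaCl/TEA-based, pH 7.2). Pipette was Cs-glutamate with 20 mM Cs-BAPTA and 20 μM IP3. Ramps ran −150 to +150 mV over 50 ms at 0.5 Hz, read at −80 mV.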

[20] = target: Transient receptor potential cation channel subfamily M member 4 (Homo sapiens) (UniProt Q8TD43); test: Inhibition of TRPM4 in human Jurkat T cells assessed as reduction in intracellular calcium flux at 500 nM within 60 mins by whole cell patch clamp electrophysiology method; assay type: cell-based
Chain of Transient receptor potential cation channel subfamily M member 4 (Homo sapiens) (Q8TD43 whole entry): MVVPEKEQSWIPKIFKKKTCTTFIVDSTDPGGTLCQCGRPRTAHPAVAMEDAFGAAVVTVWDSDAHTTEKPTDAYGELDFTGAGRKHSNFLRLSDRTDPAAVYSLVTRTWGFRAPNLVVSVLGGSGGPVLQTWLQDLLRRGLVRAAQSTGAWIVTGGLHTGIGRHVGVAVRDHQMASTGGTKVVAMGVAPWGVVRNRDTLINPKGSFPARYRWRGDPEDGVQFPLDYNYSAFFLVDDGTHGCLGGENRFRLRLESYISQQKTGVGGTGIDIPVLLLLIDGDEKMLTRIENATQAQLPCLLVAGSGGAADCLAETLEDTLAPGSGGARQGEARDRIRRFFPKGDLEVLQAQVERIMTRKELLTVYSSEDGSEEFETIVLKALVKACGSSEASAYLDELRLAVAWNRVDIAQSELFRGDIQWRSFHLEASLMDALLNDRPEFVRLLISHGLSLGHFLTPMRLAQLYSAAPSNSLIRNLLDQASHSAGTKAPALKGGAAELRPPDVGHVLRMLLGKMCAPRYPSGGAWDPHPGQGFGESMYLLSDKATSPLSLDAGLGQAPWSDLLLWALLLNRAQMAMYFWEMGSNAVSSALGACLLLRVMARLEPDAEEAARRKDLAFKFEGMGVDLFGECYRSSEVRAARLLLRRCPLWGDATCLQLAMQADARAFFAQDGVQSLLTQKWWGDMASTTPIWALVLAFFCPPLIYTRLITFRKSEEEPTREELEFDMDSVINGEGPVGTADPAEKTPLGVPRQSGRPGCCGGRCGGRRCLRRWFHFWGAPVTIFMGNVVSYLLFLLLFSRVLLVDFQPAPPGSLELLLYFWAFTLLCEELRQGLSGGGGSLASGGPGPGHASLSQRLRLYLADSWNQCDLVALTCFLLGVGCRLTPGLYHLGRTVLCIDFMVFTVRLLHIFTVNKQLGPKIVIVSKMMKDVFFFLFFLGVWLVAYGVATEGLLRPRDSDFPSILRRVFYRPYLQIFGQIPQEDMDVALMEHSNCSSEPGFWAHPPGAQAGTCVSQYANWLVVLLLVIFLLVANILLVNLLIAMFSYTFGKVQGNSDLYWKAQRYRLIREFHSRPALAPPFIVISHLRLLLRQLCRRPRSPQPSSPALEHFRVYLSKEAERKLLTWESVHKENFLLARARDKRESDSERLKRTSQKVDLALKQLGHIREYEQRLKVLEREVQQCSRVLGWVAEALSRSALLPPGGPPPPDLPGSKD
Procedure, shortened: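 Endogenous TRPM4-like currents in Jurkat T cells, preincubated in standard external solution and recorded within 60 min. Pipette was Cs-glutamate with intracellular Ca2+ clamped to 2 μM. Ramps ran −100 to +100 mV over 50 ms at 0.5 Hz, and current was normalized and plotted against time.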

[21] = target: Transient receptor potential cation channel subfamily V member 1 (Rattus norvegicus) (UniProt O35433); test: Inhibition of TRPV1 in rat INS-1 cells assessed as reduction in intracellular calcium flux at 500 nM measured within 60 mins by whole cell patch clamp method; assay type: cell-based
Chain of Transient receptor potential cation channel subfamily V member 1 (Rattus norvegicus) (O35433 whole entry): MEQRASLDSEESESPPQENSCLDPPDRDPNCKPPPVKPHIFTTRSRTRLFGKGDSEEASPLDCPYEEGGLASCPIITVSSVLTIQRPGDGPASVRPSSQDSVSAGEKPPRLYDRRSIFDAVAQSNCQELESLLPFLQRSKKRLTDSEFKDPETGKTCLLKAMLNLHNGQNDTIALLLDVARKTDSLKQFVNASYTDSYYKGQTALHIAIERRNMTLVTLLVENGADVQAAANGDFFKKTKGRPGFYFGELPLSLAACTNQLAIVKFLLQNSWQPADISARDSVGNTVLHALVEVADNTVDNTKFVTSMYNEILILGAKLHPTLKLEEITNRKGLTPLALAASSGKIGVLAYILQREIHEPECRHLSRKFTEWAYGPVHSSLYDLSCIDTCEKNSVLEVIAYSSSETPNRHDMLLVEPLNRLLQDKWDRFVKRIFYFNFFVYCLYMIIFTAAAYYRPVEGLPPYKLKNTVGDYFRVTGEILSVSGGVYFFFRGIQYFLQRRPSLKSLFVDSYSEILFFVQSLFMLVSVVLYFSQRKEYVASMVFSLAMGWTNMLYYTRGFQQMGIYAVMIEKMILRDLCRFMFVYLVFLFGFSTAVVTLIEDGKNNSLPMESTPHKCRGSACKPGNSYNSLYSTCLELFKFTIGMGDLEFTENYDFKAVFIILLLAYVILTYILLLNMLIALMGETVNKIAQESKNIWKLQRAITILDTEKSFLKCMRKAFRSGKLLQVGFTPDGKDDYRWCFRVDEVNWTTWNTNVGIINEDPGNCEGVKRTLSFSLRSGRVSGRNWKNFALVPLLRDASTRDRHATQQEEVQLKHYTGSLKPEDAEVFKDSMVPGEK
Procedure, shortened: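 Endogenous TRPV1-like currents in INS-1 cells, preincubated in external solution and recorded within 60 min. Pipette was Cs-glutamate with Ca2+ unbuffered. Current was activated by 10 μM capsaicin in the bath. Ramps ran −100 to +100 mV, 50 ms, 0.5 Hz.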

[22] = target: Transient receptor potential cation channel subfamily M member 2 (Rattus norvegicus, UniProt E9PTA2); test: Inhibition of TRPM2 in rat INS-1 cells assessed as reduction in ADPR-induced intracellular calcium flux measured after 60 mins by whole cell patch clamp electrophysiology method; assay type: cell-based
Chain of Transient receptor potential cation channel subfamily M member 2 (Rattus norvegicus, UniProt E9PTA2) (E9PTA2 whole entry): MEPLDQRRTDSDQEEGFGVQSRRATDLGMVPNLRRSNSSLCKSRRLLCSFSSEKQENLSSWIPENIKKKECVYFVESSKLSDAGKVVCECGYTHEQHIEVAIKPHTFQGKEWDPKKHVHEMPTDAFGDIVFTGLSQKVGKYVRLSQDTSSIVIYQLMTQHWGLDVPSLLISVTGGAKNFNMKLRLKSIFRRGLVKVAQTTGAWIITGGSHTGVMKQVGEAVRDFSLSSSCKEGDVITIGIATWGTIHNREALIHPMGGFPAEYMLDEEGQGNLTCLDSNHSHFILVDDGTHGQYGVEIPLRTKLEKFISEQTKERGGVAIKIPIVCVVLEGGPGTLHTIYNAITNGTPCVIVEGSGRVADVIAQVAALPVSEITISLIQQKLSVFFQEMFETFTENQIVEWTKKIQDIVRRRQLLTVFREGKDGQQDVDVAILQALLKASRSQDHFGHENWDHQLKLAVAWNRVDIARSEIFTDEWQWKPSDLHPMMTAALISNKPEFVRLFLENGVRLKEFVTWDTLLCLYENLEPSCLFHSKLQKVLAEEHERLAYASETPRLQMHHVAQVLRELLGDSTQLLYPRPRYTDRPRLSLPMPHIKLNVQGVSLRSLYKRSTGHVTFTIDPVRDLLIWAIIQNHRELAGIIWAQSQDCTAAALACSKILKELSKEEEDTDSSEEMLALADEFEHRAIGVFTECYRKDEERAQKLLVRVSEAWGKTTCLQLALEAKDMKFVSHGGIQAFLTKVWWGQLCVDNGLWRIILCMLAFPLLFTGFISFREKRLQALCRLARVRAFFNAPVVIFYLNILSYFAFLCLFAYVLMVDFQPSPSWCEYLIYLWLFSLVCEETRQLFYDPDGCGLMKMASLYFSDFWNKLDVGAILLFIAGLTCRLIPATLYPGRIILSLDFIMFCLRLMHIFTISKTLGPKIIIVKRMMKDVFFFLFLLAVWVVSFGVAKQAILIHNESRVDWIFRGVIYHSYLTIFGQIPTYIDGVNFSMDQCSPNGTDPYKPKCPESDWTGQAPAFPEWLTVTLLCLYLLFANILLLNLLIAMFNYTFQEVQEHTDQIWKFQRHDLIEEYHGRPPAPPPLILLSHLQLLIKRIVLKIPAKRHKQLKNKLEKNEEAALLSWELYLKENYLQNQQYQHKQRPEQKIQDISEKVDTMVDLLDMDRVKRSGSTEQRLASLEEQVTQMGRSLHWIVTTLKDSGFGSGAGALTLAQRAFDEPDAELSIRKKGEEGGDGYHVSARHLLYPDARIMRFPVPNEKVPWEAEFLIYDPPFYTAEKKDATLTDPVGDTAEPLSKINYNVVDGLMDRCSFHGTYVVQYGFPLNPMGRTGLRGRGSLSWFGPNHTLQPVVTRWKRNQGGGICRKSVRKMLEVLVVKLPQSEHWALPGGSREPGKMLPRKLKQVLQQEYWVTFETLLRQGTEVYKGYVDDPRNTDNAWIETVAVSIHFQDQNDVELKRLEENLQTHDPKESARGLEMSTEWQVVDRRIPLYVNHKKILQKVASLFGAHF
Procedure, shortened: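 Whole-cell TRPM2 currents in INS-1 cells at 21–25 °C. Pipette was Cs-glutamate with ADPR and no Ca2+ chelator. Compound (10 nM–2 μM) in external Ringer's, recorded within the first 60 min of incubation. Ramps ran −100 to +100 mV, 50 ms, 0.5 Hz. Current at −80 mV and 50 s was normalized to control, and IC50 came from a dose–response fit.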

INS1 [23] = test: Cytotoxicity against rat INS-1 cells assessed as granule formation; assay type: cell-based
Procedure, shortened: (§5)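 INS-1 cells (RPMI, 10% FBS, 37 °C, 5% CO2) kept under continual scalaradial exposure in standard external solution during whole-cell patching. Cells were scored by eye for rounding, granule formation and blebbing over at least 1 h.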

INS1 [24] = test: Cytotoxicity against rat INS-1 cells assessed as cell rounding; assay type: cell-based; procedure, shortened: as §5
INS1 [25] = test: Cytotoxicity against rat INS-1 cells assessed as cell blebbing; assay type: cell-based; procedure, shortened: as §5
INS1 [26] = test: Cytotoxicity against rat INS-1 cells at 500 nM measured for 1 hr; assay type: cell-based; settings: ins1, 1 h, 0.5 µM; procedure, shortened: as §5
Phospholipase A2 = target: T2, Phospholipase A2 (Apis mellifera, UniProt P00630); test: Inhibition of bee venom PLA2
T2 sequence (P00630 whole entry): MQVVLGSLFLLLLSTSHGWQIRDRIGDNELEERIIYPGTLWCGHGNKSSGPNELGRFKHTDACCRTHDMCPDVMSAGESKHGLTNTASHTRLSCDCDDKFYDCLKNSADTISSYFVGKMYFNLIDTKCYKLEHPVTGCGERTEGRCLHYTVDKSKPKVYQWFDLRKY

[27] = Inhibition of recombinant human sPLA2 using [1-14C]oleate-labelled autoclaved Escherichia coli as substrate measured after 15 mins
[28] = target: T1, Transient receptor potential cation channel subfamily M member 2; test: Inhibition of human FLAG-tagged TRPM2 expressed in HEK293 cells assessed as reduction in ADPR-induced intracellular […] at 20 to 200 nM measured after 60 mins by whole cell patch clamp electrophysiology method; assay type: cell-based; procedure, shortened: as §3
HEK293 [29] = test: Cytotoxicity against HEK293 cells assessed as effect on cell viability at 200 nM; assay type: cell-based; settings: human, hek293, 0.2 µM
Procedure, shortened: (§6)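 Tetracycline-induced human TRPM2-HEK293 cells preincubated 60 min with compound in serum-containing medium, then moved to standard external Ringer's with compound still present for whole-cell recording ([…] internal). Cells scored by eye for rounding, granule formation and blebbing.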

HEK293 [30] = test: Cytotoxicity against HEK293 cells assessed as cell rounding at 200 nM; assay type: cell-based; settings: human, hek293, 0.2 µM; procedure, shortened: as §6
HEK293 [31] = test: Cytotoxicity against HEK293 cells assessed as granule formation at 200 nM; assay type: cell-based; settings: human, hek293, 0.2 µM; procedure, shortened: as §6
HEK293 [32] = test: Cytotoxicity against HEK293 cells assessed as cell blebbing at 200 nM; assay type: cell-based; settings: human, hek293, 0.2 µM; procedure, shortened: as §6

O=C(O)CC[C@@H](Cc1ccc(OCc2ccccc2)cc1)NC(=O)CCCCCCc1ccccc1
inhibition [1]: inactive
Activity (HEK293 [2]): Toxic

O=C1NCCc2c(OCCCCN3CCCCC3)cccc21
IC50 [3]: 600 nM
inhibition [4]: inactive

CCCCCc1ccc(/C=C/C(=O)Nc2ccccc2C(=O)O)cc1
IC50 [5]: 4500 nM

O=c1[nH]c2ccccc2n1C1CCN(Cc2ccc(-c3nc4cc5[nH]cnc5cc4nc3-c3ccccc3)cc2)CC1
inhibition [6]: inactive
Activity (HEK293 [7]): Toxic
Activity (HEK293 [8]): Toxic
Activity (HEK293 [9]): Toxic
Activity (HEK293 [10]): Toxic

CN(C)CC(=O)Nc1ccc2[nH]c(=O)c3ccccc3c2c1
IC50 [3]: 25 nM
inhibition [11]: inactive

CCCCCCCCCCCCCCCCOCC(COCC)OP(=O)([O-])OC.[Li+] (stereo not given)
inhibition [12]: inactive
Activity (HEK293 [13]): Toxic

CC(=O)O[C@H]1C[C@@H]2[C@@]3(C)CCCC(C)(C)[C@@H]3CC[C@@]2(C)[C@@H]2CC=C(C=O)[C@H](C=O)[C@@]12C [SCALARADIAL]
IC50 [14]: 210 nM
inhibition [14]: Dose-dependent effect
inhibition [15]: Tde
inhibition [16]: inactive
inhibition [17]: Tde
IC50 [18]: 760 nM
inhibition [19]: inactive
inhibition [20]: inactive
inhibition [21]: inactive
IC50 [22]: 330 nM
Activity (INS1 [23]): Toxic
Activity (INS1 [24]): Toxic
Activity (INS1 [25]): Toxic
Activity (INS1 [26]): Non-Toxic
IC50 (Phospholipase A2): 70 nM
IC50 [27]: 5400 nM

COC[C@H]1OC(=O)c2coc3c2[C@@]1(C)C1=C(C3=O)[C@@H]2CCC(=O)[C@@]2(C)C[C@H]1OC(C)=O [WORTMANNIN]
inhibition [28]: inactive
Activity (HEK293 [29]): Toxic
Activity (HEK293 [30]): Toxic
Activity (HEK293 [31]): Toxic
Activity (HEK293 [32]): Toxic
